From PMC11650976 (Dalton Transactions (Cambridge, England : 2003), 2024)

Columns and labels:
BT-333 (glioblastoma) = test: In vitro cytotoxicity; type: cell-based, human; conditions: read-out: IC50 BT-333; 72 h, MTT, mean ± S.D (n = 6)
How it was run: (§1)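 Adherent cancer cells were exposed to test compound for 72 h. The series was a 3-fold dilution starting at 100 μM.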

[1] = test system: MDA-MB-231 (triple negative breast cancer cell); test: In vitro cytotoxicity; type: cell-based, human; conditions: for IC50: read-out: IC50 MDA-MB-231, 72 h, MTT, mean ± S.D (n = 6)
How it was run: as §1

MDA-MB-231 cancer cells = test: Whole cellular uptake of Au; type: cell-based, human; conditions: 10 μM for 18 h, GFAAS
How it was run: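 Adherent MDA-MB-231 cells were incubated with the test compound at 10 μM for 18 h. Whole-cell gold content was then measured by graphite furnace AAS. Data are mean ± s.e.m. (n = 3), compared by ordinary one-way ANOVA.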

[2] = test system: MRC5 (human lung fibroblast); test: Cytotoxicity in normal cells MRC5; type: cell-based; conditions: read-out: IC50 MRC5; mean ± S.D (n = 6)
[3] = test system: mitochondria of MDA-MB-231 cancer cells; test: Mitochondria uptake of Au; type: cell-based, human; conditions: 10 μM for 18 h, 20 million cells, GFAAS, n = 2
How it was run: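 MDA-MB-231 cells (20 million) were treated with test compound at 10 μM for 18 h. Standard fractionation then gave pure mitochondria, and gold content was measured by GFAAS. Data are mean ± s.e.m. (n = 2), compared by ordinary one-way ANOVA.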

[4] = Solution stability in DMEM; type: physicochemical; conditions: 48 h, reading at λ = 260 nm
MDA-MB-231 cells [5] = test: Mitochondria membrane potential determination using TMRE dye; type: cell-based, human; conditions: for effect on mitochondria membrane potential (TMRE fluorescence): 5 and 10 μM for 2 hours
MDA-MB-231 cells [6] = test: Intracellular ROS determination; type: cell-based, human; conditions: 10 μM, 90 minutes, DCF-DA, FACS
How it was run: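 MDA-MB-231 cells were exposed to the test compound at 5 and 10 μM. The text gives 90 min of exposure, and the figure legend gives 2 h. Cells were then stained with 2′,7′-dichlorodihydrofluorescein diacetate, and intracellular fluorescence was read by flow cytometry at 488 nm. Groups were compared by ordinary one-way ANOVA.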

Compound	IC50 (BT-333 (glioblastoma)) [nM]	IC50 [1] [nM]	whole cell uptake (Au content) (MDA-MB-231 cancer cells)	IC50 [2] [nM]	mitochondria uptake (Au) [3] [nmol/20 million cells]	solution stability in DMEM [4]	effect on mitochondria membrane potential (TMRE fluorescence) (MDA-MB-231 cells [5])	intracellular ROS produced (MDA-MB-231 cells [6])	decrease in TMRE fluorescence intensity (mitochondria membrane potential) (MDA-MB-231 cells [5]; 10 μM, 2 hours)	fold more cytotoxic than Au(III) 3-PF6 counterpart (IC50) ([1]; in both cancer cell lines tested (MDA-MB-231, BT-333))
[Au+].[Cl-].c1ccc(P(c2ccccc2)c2ccccc2P(c2ccccc2)c2ccccc2)cc1.c1ccc(P(c2ccccc2)c2ccccc2P(c2ccccc2)c2ccccc2)cc1 [1-BF4, bis-[1,2-bis-(diphenylphosphino)benzene]gold(I)]	660 ± 20	820 ± 110								
[Au+].[Cl-].c1ccc(P(c2ccccc2)c2ccccc2P(c2ccccc2)c2ccccc2)cc1.c1ccc(P(c2ccccc2)c2ccccc2P(c2ccccc2)c2ccccc2)cc1 [1-Cl, bis-[1,2-bis-(diphenylphosphino)benzene]gold(I)]	410 ± 200	1140 ± 120	taken up more effectively compared to 1-AuCl4	1350 ± 40	214.5	stable in DMEM for 48 h without the formation of new adducts or reduction in peak intensity	did not affect the mitochondria membrane potential significantly			
[Au+].[Cl-].c1ccc(P(c2ccccc2)c2ccccc2P(c2ccccc2)c2ccccc2)cc1.c1ccc(P(c2ccccc2)c2ccccc2P(c2ccccc2)c2ccccc2)cc1 [1-AuCl4, bis-[1,2-bis-(diphenylphosphino)benzene]gold(I)]	1300 ± 40	1780 ± 150		930 ± 20						
bis-[1,2-bis-(diphenylphosphino)benzene]gold(III) chloride [3-AuCl4]	1380 ± 230	1520 ± 210	significantly higher whole cell uptake compared to their Au(I) counterparts	4470 ± 50	375	showed solution stability for 48 h but significant reduction in peak intensity after 1 h of incubation	concentration dependent decrease in fluorescence intensity	significant difference in the ROS produced by 3-AuCl4 compared to 1-Cl	about 53%	
bis-[1,2-bis-(diphenylphosphino)benzene]gold(III) chloride [3-PF6]	1760 ± 120	4920 ± 210	significantly higher whole cell uptake compared to their Au(I) counterparts							
[Au+].[Cl-].c1ccc(P(c2ccccc2)c2ccccc2P(c2ccccc2)c2ccccc2)cc1.c1ccc(P(c2ccccc2)c2ccccc2P(c2ccccc2)c2ccccc2)cc1 [1-PF6, bis-[1,2-bis-(diphenylphosphino)benzene]gold(I)]	380 ± 20	300 ± 100	taken up more effectively compared to 1-AuCl4	1910 ± 30						4–16 fold
